Experiment [1] is filed under the species Cavia porcellus. The experiment can be described thus: Compound was evaluated for its effect on LTD4-induced contraction of guinea pig trachea. Format: functional. A digest of the protocol:
(§1)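 Isolated guinea pig tracheal spiral strips were contracted with LTC4 or LTD4, with antagonist at 3×10^-6 M versus untreated control. Responses are expressed as percentage of the tissue's maximal response to carbachol (1 mM). Potency is given as -log of the agonist concentration (M) giving a half-maximal response. pKB = -log([B]/(dose ratio - 1)), where dose ratio = treated ED50 ÷ control ED50. Control vs treated compared by unpaired Student's t test.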

The species entered for experiment [2] is Cavia porcellus. As to the kind of experiment: Compound was evaluated for its effect on LTC4-induced contraction of guinea pig trachea. percentage of maximal response of tissue to carbachol. Format: functional. A digest of the protocol: as §1
For experiment [3], the species on record is Cavia porcellus. As to the kind of experiment: Compound was evaluated for its effect on LTD4-induced contraction of guinea pig trachea. percentage of maximal response of tissue to carbachol. The format is functional. In a few lines:
as §1

Experiment [4] is filed under the species Cavia porcellus. The experiment can be described thus: Compound was evaluated for its effect on LTC4-induced contraction of guinea pig trachea. The format is functional. In a few lines: as §1
The target of experiment [5] is T1, Polyunsaturated fatty acid 5-lipoxygenase (Rattus norvegicus, UniProt P12527).
T1 sequence (P12527 whole entry): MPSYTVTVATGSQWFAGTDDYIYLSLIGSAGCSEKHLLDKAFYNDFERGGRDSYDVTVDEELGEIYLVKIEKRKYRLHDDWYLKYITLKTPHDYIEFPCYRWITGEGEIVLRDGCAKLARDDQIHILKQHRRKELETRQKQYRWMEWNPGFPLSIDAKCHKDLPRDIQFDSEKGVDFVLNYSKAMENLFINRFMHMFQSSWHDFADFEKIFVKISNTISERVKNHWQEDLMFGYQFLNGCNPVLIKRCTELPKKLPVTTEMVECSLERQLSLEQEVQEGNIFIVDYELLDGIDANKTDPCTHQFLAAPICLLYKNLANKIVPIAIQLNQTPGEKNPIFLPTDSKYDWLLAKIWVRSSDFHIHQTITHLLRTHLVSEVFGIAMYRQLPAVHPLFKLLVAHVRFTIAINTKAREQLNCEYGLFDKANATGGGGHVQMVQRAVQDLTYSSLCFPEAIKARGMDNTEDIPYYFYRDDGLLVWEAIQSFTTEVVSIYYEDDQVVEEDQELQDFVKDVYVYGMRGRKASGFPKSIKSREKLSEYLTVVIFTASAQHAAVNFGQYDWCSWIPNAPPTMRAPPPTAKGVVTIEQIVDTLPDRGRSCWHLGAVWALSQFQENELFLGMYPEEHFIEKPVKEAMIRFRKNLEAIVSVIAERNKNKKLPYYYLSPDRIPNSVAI
As to the kind of experiment: Inhibition of rat polymorphonuclear leukocyte (PMN) 5-Lipoxygenase in vitro. In a few lines:
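Peritoneal PMNs came from female Wistar rats 24 h after ip 6% glycogen. Cells at 2×10^7/mL in HBSS with Ca2+/Mg2+ and 10 mM L-cysteine were preincubated with drug or vehicle for 10 min at 37 °C. The reaction was stopped with ice-cold water and acidified to pH 3.5, and LO and CO products were ether-extracted. IC50 per metabolite came from nonlinear regression.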

Experiment [6] has as its system Cavia porcellus. The experiment can be described thus: Compound was evaluated in vivo for the percent inhibition of Ovalbumin-induced (OA) bronchospasm in guinea pig at dose of 10 mg/kg iv. Format: functional. A digest of the protocol: (§2)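 Male Hartley guinea pigs (350-600 g) were sensitized with ovalbumin (5 mg ip plus 5 mg sc) and used 3-5 weeks later. They were anesthetized with pentobarbital, ventilated, and given indomethacin (10 mg/kg iv, 9 min before challenge) and chlorpheniramine (1.0 mg/kg iv, 1 min later). Drug was given id (or as noted) 10 min before 1% aerosolized ovalbumin; controls received saline. Overflow volume at 1, 3 and 5 min was taken as % of maximal bronchoconstriction and converted to % inhibition.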

Experiment [7] deals with Cavia porcellus. The experiment can be described thus: Compound was evaluated in vivo for the percent inhibition of LTD4-induced bronchospasm in guinea pig at dose of 10 mg/kg iv. Format: functional. In a few lines:
(§3)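 Male guinea pigs (350-600 g) were anesthetized with pentobarbital sodium (50 mg/kg ip), cannulated and artificially ventilated, and spontaneous respiration arrested with pentobarbital (15 mg/kg iv). Indomethacin (10 mg/kg iv) was given 9 min before challenge. Drug was given id (or as noted) 10 min before iv LTD4 (0.3-1 μg/kg); controls received saline. Overflow volume at 1, 3 and 5 min was taken as % of maximal bronchoconstriction and converted to % inhibition versus control.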

For experiment [8], the target named is Cyclooxygenase (Rattus norvegicus) (UniProt P35355+Q63921). The experiment can be described thus: In vitro inhibition of rat polymorphonuclear leukocyte (PMN) Prostaglandin G/H synthase at 100 uM.
Chain of Cyclooxygenase (Rattus norvegicus) (P35355 whole entry, looked up): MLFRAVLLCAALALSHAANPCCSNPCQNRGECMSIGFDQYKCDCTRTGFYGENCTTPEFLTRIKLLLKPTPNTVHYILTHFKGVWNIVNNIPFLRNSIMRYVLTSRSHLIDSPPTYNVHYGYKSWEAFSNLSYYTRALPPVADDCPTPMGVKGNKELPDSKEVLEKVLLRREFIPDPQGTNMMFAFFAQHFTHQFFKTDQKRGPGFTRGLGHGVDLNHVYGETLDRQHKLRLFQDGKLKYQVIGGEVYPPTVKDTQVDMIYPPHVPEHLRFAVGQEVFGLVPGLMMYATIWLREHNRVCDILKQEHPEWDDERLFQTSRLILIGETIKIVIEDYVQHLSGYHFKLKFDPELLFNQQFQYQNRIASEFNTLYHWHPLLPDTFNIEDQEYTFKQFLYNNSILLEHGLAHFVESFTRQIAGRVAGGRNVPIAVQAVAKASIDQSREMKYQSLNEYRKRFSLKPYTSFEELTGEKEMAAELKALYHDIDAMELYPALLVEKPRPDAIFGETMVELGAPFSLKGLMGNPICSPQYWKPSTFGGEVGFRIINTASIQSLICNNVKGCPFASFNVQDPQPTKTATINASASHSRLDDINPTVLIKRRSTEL
Chain of Cyclooxygenase (Rattus norvegicus) (Q63921 whole entry, looked up): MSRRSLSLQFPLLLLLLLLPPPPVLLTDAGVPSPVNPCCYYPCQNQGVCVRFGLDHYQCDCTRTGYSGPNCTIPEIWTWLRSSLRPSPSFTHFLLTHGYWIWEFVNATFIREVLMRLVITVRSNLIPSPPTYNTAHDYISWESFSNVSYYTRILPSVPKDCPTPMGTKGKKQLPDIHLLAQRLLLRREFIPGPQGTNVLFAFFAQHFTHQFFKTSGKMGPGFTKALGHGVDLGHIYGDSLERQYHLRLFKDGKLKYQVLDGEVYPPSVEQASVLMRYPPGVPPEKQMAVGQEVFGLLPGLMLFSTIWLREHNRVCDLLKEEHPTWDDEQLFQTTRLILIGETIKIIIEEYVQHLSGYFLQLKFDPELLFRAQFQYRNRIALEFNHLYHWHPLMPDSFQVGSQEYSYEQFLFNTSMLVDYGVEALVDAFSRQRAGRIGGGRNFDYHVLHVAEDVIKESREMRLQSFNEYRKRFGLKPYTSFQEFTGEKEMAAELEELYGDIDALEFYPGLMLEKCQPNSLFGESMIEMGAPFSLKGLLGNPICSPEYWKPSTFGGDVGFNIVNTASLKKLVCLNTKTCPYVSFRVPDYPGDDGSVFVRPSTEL
In experiment [9] the test system is Cavia porcellus. The experiment can be described thus: Compound was evaluated in vivo for the percent inhibition of LTD4-induced bronchospasm in guinea pig at dose of 50 mg/kg id. The format is functional. As to conditions: route intraduodenal. In a few lines: as §3
In experiment [10] the target is T2, Polyunsaturated fatty acid 5-lipoxygenase (Rattus norvegicus) (UniProt P12527).
T2 sequence (whole entry): T1 sequence (P12527 whole entry)
The experiment can be described thus: In vitro inhibition of rat polymorphonuclear leukocyte (PMN) 5-Lipoxygenase at 100 uM.

In experiment [11] the test system is Cavia porcellus. As to the kind of experiment: Compound was evaluated in vivo for the percent inhibition of Ovalbumin-induced (OA) bronchospasm in guinea pig at dose of 100 mg/kg id. The format is functional. As to conditions: route intraduodenal. In a few lines:
as §2

Experiment [12] in a line: In vivo inhibition of LTD4-induced bronchospasm in guinea pig at dose of 50 mg/kg. To be noted: Cavia porcellus.

In the case of `CCCc1c(OCCCCc2nnn[nH]2)ccc(C(C)=O)c1O` [TOMELUKAST], the “-Log ED50” value in experiment [1] stood at 7.49; in [4] it was 7.47. Also, the results for the pKB in experiment [1] and in experiment [4] were 5.63 and 5.74, respectively. The Max contractility in experiment [2] came to 73%; in experiment [3], 57%.
In experiment [5], `COC(=O)CCC(=O)Nc1cccc(OCc2ccc3ccccc3c2)c1` showed an IC50 of 3.2 µM. The inhibition in vivo at 10 mg/kg in experiment [6] came to 10%; in experiment [7], 54%. For the same compound, in experiment [8], the inhibition is under 50%.
`COC(=O)CCC(=O)Nc1ccc(NC(=O)CCC(=O)OC)c(OCc2ccc3ccccc3n2)c1` showed an inhibition in vivo at 50 mg/kg in experiment [9] of 18%. Moreover, the inhibition in experiment [10] was under 50%.
Consider `COC(=O)CCC(=O)Nc1ccccc1OCc1ccc2ccccc2n1`, for which, in experiment [11], 100 mg/kg produced 9% inhibition in vivo. In addition, the inhibition in [12] is -6%; in experiment [10] it was under 50%.

What is called pKB is −log10 of the KB, conventionally taken in molar units. A high value points to a low KB. The IC50 is the concentration that inhibits the measured activity by half. In general, inhibition in vivo refers to the share of the control response that was lost under treatment. Lower therefore signals a weak effect. In general, inhibition refers to the change of the read-out against control, counted positive when it falls.
